Published values of several laboratories.
Each line is one published result; the experiments were not run side by side.
Sample: Caco-2

SMILES	setting	efflux ratio
N[C@@H](COCC(=O)N1CCC[C@H](C(=O)NCc2nc(-c3ccc(C(F)(F)F)cc3)cs2)C1)c1ccccc1	–	11
O=C(Nc1ccc(OC(F)(F)F)cc1)N[C@H]1CC[C@H](Oc2ccc(C(=O)O)cc2)CC1	–	0.98
CC(C)c1nc(N(C)S(C)(=O)=O)nc(-c2ccc(F)cc2)c1/C=C/[C@@H](O)C[C@@H](O)CC(=O)O	5 µM, 2 h	142
O=c1cc(-c2ccc(O)cc2)oc2c([C@@H]3O[C@H](CO)[C@@H](O)[C@H](O)[C@H]3O)c(O)cc(O)c12	50 µg/mL	1.11
COCC(=O)N1CCC[C@H](C(=O)NCc2nc(-c3ccccc3)cs2)C1	–	1
O=c1c(O[C@@H]2O[C@H](CO)[C@H](O)[C@H](O)[C@H]2O)c(-c2ccc(O)c(O)c2)oc2cc(O)cc(O)c12	50 µg/mL	1.26
CO/N=C(\C(=O)N[C@@H]1C(=O)N2C(C(=O)O)=C(CSC(=O)c3ccco3)CS[C@H]12)c1csc(N)n1	200 µg/mL, 2 h, pH 7.4	1.96
Cc1ncc(Cl)cc1NCc1ccc(C(=O)N[C@@H](CC2CCCC2)C(=O)NC2CC2)s1	5 µM, 2 h, pH 7.4	41
CCOCC(=O)N1CCC[C@H](C(=O)NCc2nc(-c3ccc(C#N)nc3)cs2)C1	–	4.3
O=C1CCC(N2Cc3cc(C4CCN(Cc5ccccc5)CC4)ccc3C2=O)C(=O)N1 (centres unmarked)	10 µM, 2 h	1.9
N#Cc1ccc(C[C@H](Nc2nnc(-c3ccc(F)cc3)o2)C(=O)N2CCc3ccccc32)cc1	100 µM, 2 h	3.8
O=C(NCc1nc(-c2ccc(C(F)(F)F)cc2)cs1)[C@H]1CCCN(C(=O)COCCN2CCCC2)C1	–	46
N#Cc1ccc(C[C@H](Nc2nnc(-c3ccc(F)cc3)s2)C(=O)N2CCc3ccccc32)cc1	100 µM, 2 h	> 20
Cc1cc(C)c(CNC(=O)c2cc(Cl)c3c(c2C)O[C@@](C)([C@H]2CC[C@H](N(C)C)CC2)O3)c(=O)[nH]1	1 µM	52.4
